Source: ChEMBL document CHEMBL3272313, “3-Hydroxy-17-aralkylmorphinans as potential opiate receptor-site-directed alkylating agents” (J Med Chem, 1977)
Calls of active or inactive are those of the source. The calls are words filed in the database; no cut-off is given here.

Experiments:
Mus musculus [1] = assay: Ratio of morphine ED50 to compound ED50 for sc dosed Swiss-Webster mouse; format: functional
Mus musculus [2] = assay: Analgesic activity in sc dosed Swiss-Webster mouse after 30 mins; format: functional; settings: 0.5 h
Mus musculus [3] = assay: Analgesic activity in sc dosed Swiss-Webster mouse time of peak effect; format: functional
Mus musculus [4] = assay: Analgesic activity in Swiss-Webster mouse assessed as time required for sustainance of activity at 0.81 mg/kg, sc; format: functional; settings: route subcutaneous
Mus musculus [5] = assay: Inhibition of morphine sulfate-induced analgesic activity in Swiss-Webster mouse at 0.81 mg/kg, sc after 2.5 hrs; format: functional, organism-based; design: dose 0.81 mg/kg
Summary of the method: (§1)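 Male Swiss-Webster mice, 20–25 g. Challenge was 10 mg/kg morphine sulfate in 8–10 mice, read by the modified D'Amour–Smith test. Where block was seen, morphine ED50 (95% limits) was found by Litchfield–Wilcoxon.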

Mus musculus [6] = assay: Analgesic activity in Swiss-Webster mouse assessed as time required for sustainance of activity at 50 mg/kg, sc; format: functional; settings: route subcutaneous
Mus musculus [7] = assay: Inhibition of morphine sulfate-induced analgesic activity in Swiss-Webster mouse at 50 mg/kg, sc after 2 hrs; format: functional, organism-based; design: dose 50 mg/kg; summary of the method: as §1
Mus musculus [8] = assay: Analgesic activity in Swiss-Webster mouse assessed as time required for sustainance of activity at 100 mg/kg, sc; format: functional; settings: route subcutaneous
Mus musculus [9] = assay: Inhibition of morphine sulfate-induced analgesic activity in Swiss-Webster mouse at 100 mg/kg, sc after 2 hrs; format: functional, organism-based; design: dose 100 mg/kg; summary of the method: as §1
Mus musculus [10] = assay: Analgesic activity in Swiss-Webster mouse assessed as time required for sustainance of activity at 380 mg/kg, sc; format: functional; settings: route subcutaneous
Mus musculus [11] = assay: Inhibition of morphine sulfate-induced analgesic activity in Swiss-Webster mouse at 380 mg/kg, sc after 5.5 hrs; format: functional, organism-based; design: dose 380 mg/kg; summary of the method: as §1
Mus musculus [12] = assay: Analgesic activity in Swiss-Webster mouse assessed as time required for sustainance of activity at 40 mg/kg, sc; format: functional; settings: route subcutaneous
Mus musculus [13] = assay: Inhibition of morphine sulfate-induced analgesic activity in Swiss-Webster mouse at 40 mg/kg, sc after 3 hrs; format: functional, organism-based; design: dose 40 mg/kg; summary of the method: as §1
Mus musculus [14] = assay: Analgesic activity in Swiss-Webster mouse at 2 mg/kg, sc in presence of naloxone; format: functional, organism-based; design: dose 2 mg/kg
Summary of the method: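 Mice were pretreated with naloxone, then given blocker 2 mg/kg sc. After 2 h, when the naloxone effect had ended, morphine analgesia was tested in the same animals (modified D'Amour–Smith). Counts are responders per 10 mice.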

Mus musculus [15] = organism: Mus musculus; assay: Narcotic agonist activity in morphine-dependent mouse assessed as suppression of abstinence; format: functional, organism-based
Summary of the method: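 Single-dose suppression test in morphine-dependent mice after withdrawal (method of Takemori et al.); compound given sc.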

[16] = biological target: T1, Opioid receptors; mu/kappa/delta (Homo sapiens, UniProt P41145+P41143+P35372); assay: Displacement of [3H]naloxone from opiate receptor (unknown origin) after 10 mins
T1 sequence (P35372 whole entry, looked up): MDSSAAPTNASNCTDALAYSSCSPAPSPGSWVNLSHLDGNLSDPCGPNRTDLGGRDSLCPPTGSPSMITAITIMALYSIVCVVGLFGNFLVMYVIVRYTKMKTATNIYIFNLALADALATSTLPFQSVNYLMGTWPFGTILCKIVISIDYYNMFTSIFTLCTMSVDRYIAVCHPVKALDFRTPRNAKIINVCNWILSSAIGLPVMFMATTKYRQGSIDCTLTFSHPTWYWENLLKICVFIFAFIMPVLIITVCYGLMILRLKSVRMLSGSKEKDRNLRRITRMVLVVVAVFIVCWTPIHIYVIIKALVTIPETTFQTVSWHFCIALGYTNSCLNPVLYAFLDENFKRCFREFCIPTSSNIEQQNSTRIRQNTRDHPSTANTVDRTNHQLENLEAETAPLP
T1 sequence (P41143 whole entry, looked up): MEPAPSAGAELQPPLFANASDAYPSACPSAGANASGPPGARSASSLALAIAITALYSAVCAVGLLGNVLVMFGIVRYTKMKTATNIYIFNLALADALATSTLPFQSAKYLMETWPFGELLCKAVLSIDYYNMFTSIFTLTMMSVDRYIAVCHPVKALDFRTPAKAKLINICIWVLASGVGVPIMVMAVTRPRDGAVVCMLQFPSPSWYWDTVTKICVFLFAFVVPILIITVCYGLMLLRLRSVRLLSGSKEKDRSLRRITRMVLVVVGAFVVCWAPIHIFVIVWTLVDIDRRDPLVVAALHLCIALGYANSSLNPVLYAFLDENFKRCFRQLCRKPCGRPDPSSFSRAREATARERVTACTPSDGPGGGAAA
T1 sequence (P41145 whole entry, looked up): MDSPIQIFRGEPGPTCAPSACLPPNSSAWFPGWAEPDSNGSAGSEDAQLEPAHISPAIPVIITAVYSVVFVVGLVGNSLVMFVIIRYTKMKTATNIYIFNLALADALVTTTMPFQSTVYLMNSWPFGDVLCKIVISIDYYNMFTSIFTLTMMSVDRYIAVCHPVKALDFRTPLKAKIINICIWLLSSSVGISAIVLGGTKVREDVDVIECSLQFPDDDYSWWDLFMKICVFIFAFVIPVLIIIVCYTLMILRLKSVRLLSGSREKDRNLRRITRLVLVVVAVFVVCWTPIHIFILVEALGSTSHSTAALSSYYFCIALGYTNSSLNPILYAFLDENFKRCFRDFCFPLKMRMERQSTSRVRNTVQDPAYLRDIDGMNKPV

[17] = biological target: T1, Opioid receptors; mu/kappa/delta; assay: Displacement of [3H]naloxone from opiate receptor (unknown origin) after 10 mins in presence of NaCl
Summary of the method: (§2)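 [3H]naloxone 1.5×10^-9 M bound to a brain homogenate (Pert–Snyder method as modified by Pasternak, with a preincubation step), 10 min incubation. Run with and without 100 mM NaCl. Stereospecific binding was defined with 1×10^-6 M levallorphan. IC50 is the concentration giving 50% inhibition of stereospecific binding, and the ratio is IC50 with NaCl over IC50 without.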

[18] = biological target: T1, Opioid receptors; mu/kappa/delta; assay: Ratio of IC50 for opiate receptor (unknown origin) after 10 mins in presence of NaCl to IC50 for opiate receptor (unknown origin) after 10 mins; summary of the method: as §2
Mus musculus [19] = assay: Analgesic activity in Swiss-Webster mouse assessed as time required for sustainance of activity at 2 mg/kg, sc; format: functional; settings: route subcutaneous
Mus musculus [20] = assay: Inhibition of morphine sulfate-induced analgesic activity in Swiss-Webster mouse at 2 to 32 mg/kg, sc after 2 to 4 hrs; format: functional, organism-based
Summary of the method: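 Male Swiss-Webster mice received the maleimide blocker sc at 2, 8 or 32 mg/kg (40% propylene glycol). Morphine sulfate dose-response was run after reaction time returned to control (2, 3 or 4 h). Morphine ED50 and 95% limits were taken by Litchfield–Wilcoxon, and curve slopes were compared.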

Mus musculus [21] = assay: Analgesic activity in Swiss-Webster mouse assessed as time required for sustainance of activity at 20 mg/kg, sc; format: functional; settings: route subcutaneous
Mus musculus [22] = assay: Inhibition of morphine sulfate-induced analgesic activity in Swiss-Webster mouse at 100 mg/kg, sc after 1 hr; format: functional, organism-based; design: dose 100 mg/kg; summary of the method: as §1
Mus musculus [23] = assay: Analgesic activity in Swiss-Webster mouse assessed as time required for sustainance of activity at 2.6 mg/kg, sc; format: functional; settings: route subcutaneous
Mus musculus [24] = assay: Inhibition of morphine sulfate-induced analgesic activity in Swiss-Webster mouse at 2.6 mg/kg, sc after 2.5 hrs; format: functional, organism-based; design: dose 2.6 mg/kg; summary of the method: as §1
Mus musculus [25] = assay: Analgesic activity in Swiss-Webster mouse assessed as time required for sustainance of activity at 350 mg/kg, sc; format: functional; settings: route subcutaneous
Mus musculus [26] = assay: Inhibition of morphine sulfate-induced analgesic activity in Swiss-Webster mouse at 350 mg/kg, sc after 2 hrs; format: functional, organism-based; design: dose 350 mg/kg; summary of the method: as §1
Mus musculus [27] = assay: Analgesic activity in Swiss-Webster mouse assessed as time required for sustainance of activity at 2.7 mg/kg, sc; format: functional; settings: route subcutaneous

In the case of O=C(CBr)Nc1ccc(CCN2CC[C@]34CCCC[C@H]3[C@H]2Cc2ccc(O)cc24)cc1, the “Ratio ED50” value (Mus musculus [1]) is reported as 4, the ED50 (Mus musculus [2]) is reported as 0.13 mg/kg and the Time (Mus musculus [3]) is reported as 30 min. The Time (Mus musculus [4]) was 2.5 h and the inhibition (Mus musculus [5]) was “Active”.
CCOC(=O)/C=C\C(=O)Nc1cccc(CCCN2CC[C@]34CCCC[C@H]3[C@H]2Cc2ccc(O)cc24)c1 was tested, and the ED50 (Mus musculus [2]) was greater than 100 mg/kg, the Time (Mus musculus [6]) was 2 h and the inhibition (Mus musculus [7]) was “Active”.
CCOC(=O)CCC(=O)Nc1ccc(CCCN2CC[C@]34CCCC[C@H]3[C@H]2Cc2ccc(O)cc24)cc1 gave an ED50 (Mus musculus [2]) of 78.2 mg/kg, a Time (Mus musculus [3]) of 30 min and a Time (Mus musculus [8]) of 2 h. For the same compound, the inhibition (Mus musculus [9]) was “Active”.
In the case of CCOC(=O)/C=C/C(=O)Nc1cccc(CCCN2CC[C@]34CCCC[C@H]3[C@H]2Cc2ccc(O)cc24)c1, the ED50 (Mus musculus [2]) is reported as 76.5 mg/kg, the Time (Mus musculus [3]) is reported as 30 min and the Time (Mus musculus [10]) is reported as 5.5 h. For the same compound, the inhibition (Mus musculus [11]) was “Active”.
For CCOC(=O)CCC(=O)Nc1cccc(CCN2CC[C@]34CCCC[C@H]3[C@H]2Cc2ccc(O)cc24)c1, the ED50 (Mus musculus [2]) was 6 mg/kg, the Time (Mus musculus [3]) was 60 min and the Time (Mus musculus [12]) was 3 h. For the same compound, the inhibition (Mus musculus [13]) was “Active”.
Work on CCOC(=O)/C=C/C(=O)Nc1ccccc1CCN1CC[C@]23CCCC[C@H]2[C@H]1Cc1ccc(O)cc13 yielded an ED50 (Mus musculus [2]) greater than 150 mg/kg.
In the case of O=C1C=CC(=O)N1c1ccc(CCN2CC[C@]34CCCC[C@H]3[C@H]2Cc2ccc(O)cc24)cc1, the Activity (Mus musculus [14]) is reported as “inactive”, the inhibition (Mus musculus [15]) is reported as “Active” and the IC50 [16] is reported as 5.3 nM. For the same compound, the IC50 [17] was 5.7 ×10⁻⁸ M, the Ratio IC50 [18] was greater than 10 and the “Ratio ED50” value (Mus musculus [1]) was 4. The ED50 (Mus musculus [2]) was 1.1 mg/kg, the Time (Mus musculus [3]) was 30 min and the Time (Mus musculus [19]) was 2 h. The inhibition (Mus musculus [20]) was “Active”.
CN1CC[C@]23c4c5ccc(O)c4O[C@H]2[C@@H](O)C=C[C@H]3[C@H]1C5.CN1CC[C@]23c4c5ccc(O)c4O[C@H]2[C@@H](O)C=C[C@H]3[C@H]1C5.O=S(=O)(O)O showed an ED50 (Mus musculus [2]) of 4.9 mg/kg and a Time (Mus musculus [3]) of 30 min.
For CCOC(=O)/C=C/C(=O)Nc1cccc(CCN2CC[C@]34CCCC[C@H]3[C@H]2Cc2ccc(O)cc24)c1, the inhibition (Mus musculus [15]) was “Active”, the ED50 (Mus musculus [2]) was 5.6 mg/kg and the Time (Mus musculus [3]) was 60 min. The Time (Mus musculus [21]) was 3 h.
With CCOC(=O)CCC(=O)Nc1cccc(CCCN2CC[C@]34CCCC[C@H]3[C@H]2Cc2ccc(O)cc24)c1 the ED50 (Mus musculus [2]) was 77.9 mg/kg, the Time (Mus musculus [3]) was 30 min and the Time (Mus musculus [8]) was 1 h. For the same compound, the inhibition (Mus musculus [22]) was “Active”.
With O=C1C=CC(=O)N1c1cccc(CCN2CC[C@]34CCCC[C@H]3[C@H]2Cc2ccc(O)cc24)c1 the inhibition (Mus musculus [15]) was “Active”, the ED50 (Mus musculus [2]) was 11.4 mg/kg and the Time (Mus musculus [3]) was 30 min. The Time (Mus musculus [21]) was 2 h.
CCOC(=O)/C=C/C(=O)Nc1ccc(CCN2CC[C@]34CCCC[C@H]3[C@H]2Cc2ccc(O)cc24)cc1 was tested, and the “Ratio ED50” value (Mus musculus [1]) was 4, the ED50 (Mus musculus [2]) was 1.2 mg/kg and the Time (Mus musculus [3]) was 60 min. The Time (Mus musculus [23]) was 2.5 h and the inhibition (Mus musculus [24]) was “Active”.
Compound CCOC(=O)/C=C/C(=O)Nc1ccccc1CCCN1CC[C@]23CCCC[C@H]2[C@H]1Cc1ccc(O)cc13 has an ED50 (Mus musculus [2]) of 84 mg/kg, a Time (Mus musculus [3]) of 15 min and a Time (Mus musculus [25]) of 2 h. The inhibition (Mus musculus [26]) was “Active”.
CC(=O)Oc1ccc2c(c1)[C@@]13CCCC[C@H]1[C@@H](C2)N(CCCc1cccc(N2C(=O)C=CC2=O)c1)CC3 was tested, and the ED50 (Mus musculus [2]) was greater than 100 mg/kg, the Time (Mus musculus [8]) was 2 h and the inhibition (Mus musculus [9]) was “Active”.
In the case of CCOC(=O)CCC(=O)Nc1ccc(CCN2CC[C@]34CCCC[C@H]3[C@H]2Cc2ccc(O)cc24)cc1, the inhibition (Mus musculus [15]) is reported as “Active”, the “Ratio ED50” value (Mus musculus [1]) is reported as 4 and the ED50 (Mus musculus [2]) is reported as 0.71 mg/kg. For the same compound, the Time (Mus musculus [3]) was 60 min and the Time (Mus musculus [27]) was 4 h.
In the case of O=C(CBr)Nc1cccc(CCCN2CC[C@]34CCCC[C@H]3[C@H]2Cc2ccc(O)cc24)c1, the ED50 (Mus musculus [2]) is reported as greater than 100 mg/kg, the Time (Mus musculus [8]) is reported as 1 h and the inhibition (Mus musculus [22]) is reported as “Active”.
